Results published in ChEMBL document CHEMBL3392964, “Design, synthesis, and evaluation of novel imidazo[1,2-a][1,3,5]triazines and their derivatives as focal adhesion kinase inhibitors with antitumor activity” (J Med Chem, 2015).
Activity calls are given as the source filed them. The rule behind the calls is not given here.

What was measured:
Focal adhesion kinase 1 [1] = molecular target: T1, Focal adhesion kinase 1 (Homo sapiens, UniProt Q05397); test: Inhibition of FAK phosphorylation at tyrosine 397 in human U87MG cells at 0.1 to 10 uM after 48 hrs by FACEFAK ELISA; format: cell-based; conditions: U-87MG ATCC
Outline: (§1)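 Cells were grown in DMEM with 10% FBS, seeded at 3 × 10^3 per well and treated for 48 h at 0.1, 1 and 10 μM. They were then fixed in 4% formaldehyde and probed with anti-phospho-Tyr397 FAK or total-FAK antibody plus an HRP secondary, read at 450 nm. Signal was normalised to total FAK and to crystal-violet cell number (595 nm). Values are fold decrease versus control, mean of triplicate readings from three independent experiments.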

Focal adhesion kinase 1 [2] = molecular target: T1, Focal adhesion kinase 1; test: Inhibition of FAK phosphorylation at tyrosine 397 in human HCT116 cells at 0.1 to 10 uM after 48 hrs by FACEFAK ELISA; format: cell-based; conditions: HCT-116; outline: as §1
Focal adhesion kinase 1 [3] = molecular target: T1, Focal adhesion kinase 1; test: Inhibition of FAK phosphorylation at tyrosine 397 in human MDA-MB-231 cells at 0.1 to 10 uM after 48 hrs by FACEFAK ELISA; format: cell-based; outline: as §1
Focal adhesion kinase 1 [4] = molecular target: T1, Focal adhesion kinase 1; test: Inhibition of FAK phosphorylation at tyrosine 397 in human PC3 cells at 0.1 to 10 uM after 48 hrs by FACEFAK ELISA; format: cell-based; conditions: PC-3; outline: as §1
[5] = Antiproliferative activity against human U87MG cells after 48 hrs by WST-1 assay; format: functional, cell-based, U-87MG ATCC; conditions: U-87 MG
Outline: (§2)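 Exponentially growing cells in DMEM/10% FBS seeded at 5 × 10^3 per well, left overnight, then exposed 48 h to compounds diluted from DMSO; WST-1 added for 2 h, absorbance at 450 nm (reference 620 nm); viability as ratio to DMSO controls; three independent experiments, triplicate points; IC50 by nonlinear regression (log inhibitor vs normalized response, variable slope).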

[6] = Antiproliferative activity against human HCT116 cells after 48 hrs by WST-1 assay; format: functional, cell-based; conditions: HCT-116, 48 h; outline: as §2
MDA-MB-231 [7] = test: Antiproliferative activity against human MDA-MB-231 cells after 48 hrs by WST-1 assay; format: functional, cell-based; conditions: MDA-MB-231, 48 h; outline: as §2
[8] = Antiproliferative activity against human PC3 cells after 48 hrs by WST-1 assay; format: functional, cell-based; conditions: PC-3, 48 h; outline: as §2
[9] = (§3) Inhibition of colony formation in human U87MG cells after 2 weeks by crystal violet staining-based assay; format: functional, cell-based, U-87MG ATCC; conditions: U-87 MG, 336 h
Outline: (§4)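 Seeding: 250 cells per well for HCT-116, 300 for U87MG, MDA-MB-231 and PC-3; incubated overnight, then exposed to a range of concentrations for 2 weeks. Fixed in 4% paraformaldehyde 30 min at room temperature, stained with 0.1% crystal violet. Colonies over 50 cells counted; colony formation rate calculated; IC50 by nonlinear regression.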

U-87MG ATCC [10] = test: as §3; format: functional, cell-based; outline: as §4
[11] = (§5) Inhibition of colony formation in human HCT116 cells after 2 weeks by crystal violet staining-based assay; format: functional, cell-based; conditions: HCT-116, 336 h; outline: as §4
HCT-116 [12] = test: as §5; format: functional, cell-based; outline: as §4
MDA-MB-231 [13] = test: Inhibition of colony formation in human MDA-MB-231 cells after 2 weeks by crystal violet staining-based assay; format: functional, cell-based; outline: as §4
[14] = (§6) Inhibition of colony formation in human PC3 cells after 2 weeks by crystal violet staining-based assay; format: functional, cell-based; conditions: PC-3, 336 h; outline: as §4
PC-3 = test: as §6; format: functional, cell-based; outline: as §4
U-87 MG [15] = test: Induction of apoptosis in human U87MG cells assessed as early apoptotic cells at 1 uM after 24 hrs by Annexin V-PE/7-AAD staining-based FACS analysis (reference value: 0.691%); format: functional, U-87MG ATCC
U-87 MG [16] = test: Induction of apoptosis in human U87MG cells assessed as late apoptotic cells at 1 uM after 24 hrs by Annexin V-PE/7-AAD staining-based FACS analysis (reference value: 1.59%); format: functional, U-87MG ATCC
U-87 MG [17] = test: Induction of apoptosis in human U87MG cells assessed as necrotic cells at 1 uM after 24 hrs by Annexin V-PE/7-AAD staining-based FACS analysis (reference value: 1.06%); format: functional, U-87MG ATCC
U-87 MG [18] = test: Induction of apoptosis in human U87MG cells assessed as viable cells at 1 uM after 24 hrs by Annexin V-PE/7-AAD staining-based FACS analysis (reference value: 96.7%); format: functional, U-87MG ATCC; conditions: read-out: Activity
HCT-116 [19] = test: Induction of apoptosis in human HCT116 cells assessed as early apoptotic cells at 0.3 uM after 24 hrs by Annexin V-PE/7-AAD staining-based FACS analysis (reference value: 4.68%); format: functional
HCT-116 [20] = test: Induction of apoptosis in human HCT116 cells assessed as late apoptotic cells at 0.3 uM after 24 hrs by Annexin V-PE/7-AAD staining-based FACS analysis (reference value: 1.22%); format: functional
HCT-116 [21] = test: Induction of apoptosis in human HCT116 cells assessed as necrotic cells at 0.3 uM after 24 hrs by Annexin V-PE/7-AAD staining-based FACS analysis (reference value: 0.885%); format: functional
HCT-116 [22] = test: Induction of apoptosis in human HCT116 cells assessed as viable cells at 0.3 uM after 24 hrs by Annexin V-PE/7-AAD staining-based FACS analysis (reference value: 93.2%); format: functional; conditions: HCT-116, 24 h, read-out: Activity
HCT-116 [23] = test: Induction of apoptosis in human HCT116 cells assessed as apoptotic cells at 0.3 uM after 24 hrs by Annexin V-PE/7-AAD staining-based FACS analysis relative to control; format: functional
HCT-116 [24] = test: Induction of apoptosis in human HCT116 cells at < 0.3 uM after 24 hrs by Annexin V-PE/7-AAD staining-based FACS analysis; format: functional, cell-based
[25] = Cell cycle arrest in human U87MG cells assessed as accumulation at G0/G1 phase at 1 uM after 24 hrs by propidium iodide staining-based flow cytometry (reference value: 61.7%); format: functional; conditions: U-87MG ATCC
Outline: (§7)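 Cells plated at 10^5 per well, left overnight, then exposed 24 h to compound or vehicle; stained 15 min at 37 °C with propidium iodide/Triton buffer; DNA content by flow cytometry, phase distribution fitted by Dean–Jett–Fox; HCT-116 at 0.3–0.5 μM, U87-MG at 0.3–3 μM; significance by unpaired Student's t test; one representative experiment.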

[26] = Cell cycle arrest in human U87MG cells assessed as accumulation at S phase at 1 uM after 24 hrs by propidium iodide staining-based flow cytometry (reference value: 16%); format: functional; conditions: U-87MG ATCC; outline: as §7
[27] = Cell cycle arrest in human U87MG cells assessed as accumulation at G2/M phase at 1 uM after 24 hrs by propidium iodide staining-based flow cytometry (reference value: 20%); format: functional; conditions: U-87MG ATCC; outline: as §7
[28] = Cell cycle arrest in human HCT116 cells assessed as accumulation at G0/G1 phase at 0.3 uM after 24 hrs by propidium iodide staining-based flow cytometry (reference value: 63.8%); format: functional; conditions: HCT-116; outline: as §7
[29] = Cell cycle arrest in human HCT116 cells assessed as accumulation at S phase at 0.3 uM after 24 hrs by propidium iodide staining-based flow cytometry (reference value: 17.7%); format: functional; conditions: HCT-116; outline: as §7
[30] = Cell cycle arrest in human HCT116 cells assessed as accumulation at G2/M phase at 0.3 uM after 24 hrs by propidium iodide staining-based flow cytometry (reference value: 14.6%); format: functional; conditions: HCT-116; outline: as §7
[31] = Cell cycle arrest in human U87MG cells at < 1 uM after 24 hrs by propidium iodide staining-based flow cytometry; format: functional; conditions: U-87MG ATCC; outline: as §7
[32] = Cell cycle arrest in human HCT116 cells at < 0.3 uM after 24 hrs by propidium iodide staining-based flow cytometry; format: functional; conditions: HCT-116; outline: as §7
U-87 MG [33] = test: Reduction of cell adherence in human U87MG cells at 1 uM after 30 mins by toluidine blue staining-based […]; format: functional, U-87MG ATCC; set-up: scale not given: the % may be the effect or the level left
Outline: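 U87-MG cells grown in 10% serum, trypsinised, diluted to 100 000 cells/mL in 10% serum medium, then treated 30 min with compound or DMSO. 20 000 cells per well allowed to attach 1 h. Fixed in 4% paraformaldehyde 30 min, stained with 0.1% toluidine blue in 4% PFA 30 min, washed, OD read at 620 nm for attached cells.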

[34] = Antimigratory activity in human U87MG cells at 1 uM […] by transwell membrane assay; format: functional, U-87MG ATCC
U-87MG ATCC [35] = test: Antimigratory activity in human U87MG cells after 30 mins by boyden chamber assay; format: functional, cell-based

T1 sequence (Q05397 2-1052 limits assumed): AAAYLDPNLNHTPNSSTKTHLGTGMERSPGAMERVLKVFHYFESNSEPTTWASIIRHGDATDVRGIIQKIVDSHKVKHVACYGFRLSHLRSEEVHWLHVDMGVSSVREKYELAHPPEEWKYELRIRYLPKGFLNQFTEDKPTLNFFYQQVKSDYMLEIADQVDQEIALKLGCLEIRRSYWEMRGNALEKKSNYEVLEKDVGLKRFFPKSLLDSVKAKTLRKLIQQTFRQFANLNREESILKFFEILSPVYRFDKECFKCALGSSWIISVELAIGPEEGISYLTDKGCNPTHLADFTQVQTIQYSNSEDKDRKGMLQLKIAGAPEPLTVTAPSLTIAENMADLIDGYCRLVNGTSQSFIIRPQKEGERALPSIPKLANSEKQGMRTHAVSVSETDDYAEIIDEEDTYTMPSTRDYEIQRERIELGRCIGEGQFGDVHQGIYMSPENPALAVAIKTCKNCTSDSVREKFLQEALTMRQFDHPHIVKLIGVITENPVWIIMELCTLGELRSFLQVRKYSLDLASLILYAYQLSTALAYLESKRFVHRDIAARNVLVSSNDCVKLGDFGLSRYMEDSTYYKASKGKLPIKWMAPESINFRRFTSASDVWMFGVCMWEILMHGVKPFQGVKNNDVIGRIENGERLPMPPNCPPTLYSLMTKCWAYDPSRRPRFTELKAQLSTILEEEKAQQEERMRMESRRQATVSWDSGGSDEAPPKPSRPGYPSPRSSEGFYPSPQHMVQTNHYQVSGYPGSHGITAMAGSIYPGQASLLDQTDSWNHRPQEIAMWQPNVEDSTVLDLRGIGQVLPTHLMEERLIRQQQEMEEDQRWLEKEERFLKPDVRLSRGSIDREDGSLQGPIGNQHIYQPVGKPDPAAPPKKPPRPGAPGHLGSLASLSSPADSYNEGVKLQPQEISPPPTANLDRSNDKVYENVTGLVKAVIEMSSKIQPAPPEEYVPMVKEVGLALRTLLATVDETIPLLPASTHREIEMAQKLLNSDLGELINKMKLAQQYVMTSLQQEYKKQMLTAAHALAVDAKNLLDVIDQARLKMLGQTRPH

CNC(=O)c1ccccc1Nc1nc(Nc2ccc(N3CCOCC3)cc2OC)ncc1Cl
inhibition (Focal adhesion kinase 1 [1]): Active | inhibition (Focal adhesion kinase 1 [2]): Active | inhibition (Focal adhesion kinase 1 [3]): Active | inhibition (Focal adhesion kinase 1 [4]): Active | IC50 [5]: 1200 nM | IC50 [6]: 400 nM | IC50 (MDA-MB-231 [7]): 2800 nM | IC50 [8]: 1600 nM | IC50 [9]: 190 nM | inhibition (U-87MG ATCC [10]): Dose-dependent effect | IC50 [11]: 230 nM | inhibition (HCT-116 [12]): Dose-dependent effect | inhibition (MDA-MB-231 [13]): Dose-dependent effect | IC50 (MDA-MB-231 [13]; MDA-MB-231, 336 h): 1900 nM | IC50 [14]: 260 nM | inhibition (PC-3): Dose-dependent effect | Activity (U-87 MG [15]): 3.12% | Activity (U-87 MG [16]): 0.596% | Activity (U-87 MG [17]): 0.9% | viability at 1 µM (U-87 MG [18]): 95.4% | Activity (HCT-116 [19]): 12.3% | Activity (HCT-116 [20]): 32% | Activity (HCT-116 [21]): 13.1% | viability at 0.3 µM (HCT-116 [22]): 42.7% | Activity (HCT-116 [23]): 41.8% | Activity (HCT-116 [24]): Active | Activity [25]: 49.9% | Activity [26]: 7.11% | Activity [27]: 40.8% | Activity [28]: 31.3% | Activity [29]: 10.4% | Activity [30]: 54.4% | Activity [31]: Active | Activity [32]: Active | Activity (U-87 MG [33]): 36% | Activity [34]: 25.5% | Activity (U-87MG ATCC [35]): Dose-dependent effect
